Test results published in ChEMBL document CHEMBL1275524, “Activities of antifungal agents against yeasts and filamentous fungi: assessment according to the methodology of the European Committee on Antimicrobial Susceptibility Testing” (2008).
Values after ≈ are worked out from the molar mass of the structure shown.

Key:
[1] = system: Candida albicans; test: Antifungal activity against Candida albicans; assay type: functional
Outline: (§1)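 Broth microdilution in flat-bottom plates in RPMI 1640 with 2% glucose; inoculum 0.5 × 105 to 2.5 × 10^5 CFU/ml. MICs were read spectrophotometrically at 24 h. AMB endpoint: ≥90% growth reduction vs drug-free control well. Azole and CPF endpoint: 50% reduction in optical density. MFC was taken as the lowest concentration giving 99% killing.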

[2] = system: Nakaseomyces glabratus; test: Antifungal activity against Candida glabrata; assay type: functional; outline: as §1
[3] = system: Candida parapsilosis; test: Antifungal activity against Candida parapsilosis; assay type: functional; conditions: Lodderomyces parapsilosis; outline: as §1
[4] = system: Pichia kudriavzevii; test: Antifungal activity against Candida krusei; assay type: functional
Outline: (§2)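 EUCAST broth microdilution for yeasts in flat-bottom plates, RPMI 1640 with 2% glucose, inoculum 0.5 × 105 to 2.5 × 10^5 CFU/ml. […] MFC is the lowest concentration giving 99% killing.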

[5] = system: Clavispora lusitaniae; test: Antifungal activity against Candida lusitaniae; assay type: functional; outline: as §1
[6] = system: Candida tropicalis; test: Antifungal activity against Candida tropicalis; assay type: functional; outline: as §1
[7] = system: Meyerozyma guilliermondii; test: Antifungal activity against Candida guilliermondii; assay type: functional; outline: as §1
[8] = system: Saccharomyces cerevisiae; test: Antifungal activity against Saccharomyces cerevisiae; assay type: functional
Outline: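 Broth microdilution following EUCAST for fermentative yeasts, in flat-bottom plates with RPMI 1640 plus 2% glucose. Inoculum was 0.5 × 10^5 to 2.5 × 10^5 CFU/ml. End points were read spectrophotometrically at 24 h: ≥90% growth reduction versus a drug-free control for amphotericin B, and 50% OD reduction for azoles and caspofungin. MFC was the lowest concentration giving 99% killing.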

[9] = Antifungal activity against Cryptococcus neoformans var. neoformans; assay type: functional; conditions: Cryptococcus deneoformans
Outline: (§3)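 EUCAST yeast microdilution, modified for nonfermentative yeasts: plates were sealed and agitated at 350 rpm and 30°C for 48 h.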

[10] = system: Cryptococcus gattii; test: Antifungal activity against Cryptococcus neoformans var. gattii; assay type: functional, Cryptococcus bacillisporus; outline: as §3
[11] = system: Trichosporon inkin; test: Antifungal activity against Trichosporon inkin; assay type: functional
Outline: (§4)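 Nonfermentative yeasts were tested by the EUCAST microdilution recommendations with one change: plates were sealed and agitated at 350 rpm and 30°C for 48 h.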

[12] = system: Trichosporon asahii; test: Antifungal activity against Trichosporon asahii; assay type: functional; outline: as §4
[13] = system: Geotrichum candidum; test: Antifungal activity against Geotrichum candidum; assay type: functional
[14] = system: Aspergillus fumigatus; test: Antifungal activity against Aspergillus fumigatus; assay type: functional
[15] = system: Aspergillus terreus; test: Antifungal activity against Aspergillus terreus; assay type: functional
[16] = system: Aspergillus flavus; test: Antifungal activity against Aspergillus flavus; assay type: functional
[17] = system: Aspergillus niger; test: Antifungal activity against Aspergillus niger; assay type: functional
[18] = system: Rhizomucor; test: Antifungal activity against Rhizomucor species; assay type: functional
[19] = system: Lichtheimia corymbifera; test: Antifungal activity against Absidia corymbifera; assay type: functional
[20] = system: Absidia; test: Antifungal activity against Absidia species; assay type: functional
[21] = Antifungal activity against Rhizopus microsporus var. oligosporus; assay type: functional
Outline: (§5)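 Broth microdilution following the EUCAST reference procedure for spore-forming moulds, in flat-bottom plates with RPMI 1640 plus 2% glucose. Inoculum was 2 × 10^5 to 5 × 10^5 CFU/ml. MICs were read visually at 24 and 48 h as 100% growth reduction versus a drug-free control for polyenes and azoles. MEC was used for caspofungin. Tests were run in duplicate and repeated twice.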

[22] = system: Rhizopus arrhizus; test: Antifungal activity against Rhizopus oryzae; assay type: functional; outline: as §5
[23] = system: Rhizopus; test: Antifungal activity against Rhizopus species; assay type: functional; outline: as §5
[24] = system: Mucor hiemalis; test: Antifungal activity against Mucor hiemalis; assay type: functional
[25] = system: Mucor; test: Antifungal activity against Mucor species; assay type: functional
[26] = system: Cunninghamella; test: Antifungal activity against Cunninghamella species; assay type: functional
[27] = system: Lomentospora prolificans; test: Antifungal activity against Scedosporium prolificans; assay type: functional; outline: as §5
[28] = system: Scedosporium apiospermum; test: Antifungal activity against Scedosporium apiospermum; assay type: functional; outline: as §5
[29] = system: Talaromyces marneffei; test: Antifungal activity against Penicillium marneffei; assay type: functional
[30] = system: Penicillium sp.; test: Antifungal activity against Penicillium species; assay type: functional
[31] = system: Fusarium solani; test: Antifungal activity against Fusarium solani; assay type: functional
[32] = system: Fusarium oxysporum; test: Antifungal activity against Fusarium oxysporum; assay type: functional
[33] = system: Sporothrix schenckii; test: Antifungal activity against Sporothrix schenckii; assay type: functional; outline: as §5
[34] = system: Curvularia lunata; test: Antifungal activity against Curvularia lunata; assay type: functional
[35] = system: Curvularia australiensis; test: Antifungal activity against Bipolaris australiensis; assay type: functional
Outline: (§6)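 Dematiaceous fungi were tested by the EUCAST spore-forming mold reference procedure: flat-bottom microdilution plates, RPMI 1640 plus 2% glucose, inoculum 2 × 105 to 5 × 10^5 CFU/ml. Endpoints were read visually at 24 and 48 h. Polyenes and azoles: 100% growth reduction vs drug-free control. CPF: minimum effective concentration. Run in duplicate and repeated twice.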

[36] = Antifungal activity against Rhinocladiella aquaspersa; assay type: functional; outline: as §6
[37] = system: Candida albicans; test: Antifungal activity against Candida albicans by EUCAST method; assay type: functional; outline: as §1
[38] = system: Nakaseomyces glabratus; test: Antifungal activity against Candida glabrata by EUCAST method; assay type: functional; outline: as §1
[39] = system: Candida parapsilosis; test: Antifungal activity against Candida parapsilosis by EUCAST method; assay type: functional; conditions: Lodderomyces parapsilosis; outline: as §1
[40] = system: Pichia kudriavzevii; test: Antifungal activity against Candida krusei by EUCAST method; assay type: functional; outline: as §1
[41] = system: Clavispora lusitaniae; test: Antifungal activity against Candida lusitaniae by EUCAST method; assay type: functional; outline: as §1
[42] = system: Candida tropicalis; test: Antifungal activity against Candida tropicalis by EUCAST method; assay type: functional; outline: as §1
[43] = system: Meyerozyma guilliermondii; test: Antifungal activity against Candida guilliermondii by EUCAST method; assay type: functional; outline: as §1
[44] = system: Saccharomyces cerevisiae; test: Antifungal activity against Saccharomyces cerevisiae by EUCAST method; assay type: functional; outline: as §2
[45] = Antifungal activity against Cryptococcus neoformans var. neoformans by EUCAST method; assay type: functional; conditions: Cryptococcus deneoformans; outline: as §3
[46] = system: Cryptococcus gattii; test: Antifungal activity against Cryptococcus neoformans var. gattii by EUCAST method; assay type: functional, Cryptococcus bacillisporus; outline: as §3
[47] = system: Trichosporon inkin; test: Antifungal activity against Trichosporon inkin by EUCAST method; assay type: functional; outline: as §4
[48] = system: Trichosporon asahii; test: Antifungal activity against Trichosporon asahii by EUCAST method; assay type: functional; outline: as §4
[49] = system: Geotrichum candidum; test: Antifungal activity against Geotrichum candidum by EUCAST method; assay type: functional
[50] = system: Aspergillus fumigatus; test: Antifungal activity against Aspergillus fumigatus by EUCAST method; assay type: functional
[51] = system: Aspergillus terreus; test: Antifungal activity against Aspergillus terreus by EUCAST method; assay type: functional
[52] = system: Aspergillus flavus; test: Antifungal activity against Aspergillus flavus by EUCAST method; assay type: functional
[53] = system: Aspergillus niger; test: Antifungal activity against Aspergillus niger by EUCAST method; assay type: functional
[54] = system: Cunninghamella; test: Antifungal activity against Cunninghamella species by EUCAST method; assay type: functional

`C[C@@H](c1ncncc1F)[C@](O)(Cn1cncn1)c1ccc(F)cc1F` [VORICONAZOLE] gave an MFC [1] of 0.06 µg/mL (≈ 0.172 µM), an MFC [2] of over 4 µg/mL and an MFC [3] of 0.06 µg/mL (≈ 0.172 µM). The MFC [4] was 0.5 µg/mL (≈ 1.43 µM), the MFC [5] was 0.06 µg/mL (≈ 0.172 µM) and the MFC [6] was 0.12 µg/mL (≈ 0.344 µM). The MFC [7] was 0.25 µg/mL (≈ 0.716 µM), the MFC [8] was over 4 µg/mL and the MFC [9] was 0.06 µg/mL (≈ 0.172 µM). For the same compound, the MFC [10] was 0.125 µg/mL (≈ 0.358 µM), the MFC [11] was 0.03 µg/mL (≈ 0.0859 µM) and the MFC [12] was over 8 µg/mL. It also gave an MFC [13] of over 4 µg/mL, an MFC [14] of 0.5 µg/mL (≈ 1.43 µM) and an MFC [15] of 1 µg/mL (≈ 2.86 µM). For the same compound, the MFC [16] was 1 µg/mL (≈ 2.86 µM), the MFC [17] was 2 µg/mL (≈ 5.73 µM) and the MFC [18] was over 8 µg/mL. The MFC [19] was over 8 µg/mL, the MFC [20] was over 8 µg/mL and the MFC [21] was over 8 µg/mL. For the same compound, the MFC [22] was over 8 µg/mL, the MFC [23] was over 8 µg/mL and the MFC [24] was over 8 µg/mL. For the same compound, the MFC [25] was over 8 µg/mL, the MFC [26] was over 8 µg/mL and the MFC [27] was over 8 µg/mL. For the same compound, the MFC [28] was over 8 µg/mL, the MFC [29] was over 8 µg/mL and the MFC [30] was over 8 µg/mL. The MFC [31] was over 8 µg/mL, the MFC [32] was over 8 µg/mL and the MFC [33] was over 8 µg/mL. For the same compound, the MFC [34] was over 8 µg/mL, the MFC [35] was over 8 µg/mL and the MFC [36] was over 8 µg/mL. For the same compound, the MIC [37] was 0.13 µg/mL (≈ 0.372 µM), the MIC [38] was 1.66 µg/mL (≈ 4.75 µM) and the MIC [39] was 0.08 µg/mL (≈ 0.229 µM). For the same compound, the MIC [40] was 0.53 µg/mL (≈ 1.52 µM), the MIC [41] was 0.07 µg/mL (≈ 0.2 µM) and the MIC [42] was 0.48 µg/mL (≈ 1.37 µM). It also gave an MIC [43] of 0.24 µg/mL (≈ 0.687 µM), an MIC [44] of 0.29 µg/mL (≈ 0.83 µM) and an MIC [45] of 0.05 µg/mL (≈ 0.143 µM). It also gave an MIC [46] of 0.05 µg/mL (≈ 0.143 µM), an MIC [47] of 0.05 µg/mL (≈ 0.143 µM) and an MIC [48] of 0.04 µg/mL (≈ 0.115 µM). It also gave an MIC [49] of 0.25 µg/mL (≈ 0.716 µM), an MIC [50] of 0.36 µg/mL (≈ 1.03 µM) and an MIC [51] of 0.29 µg/mL (≈ 0.83 µM). It also gave an MIC [52] of 0.41 µg/mL (≈ 1.17 µM), an MIC [53] of 0.33 µg/mL (≈ 0.945 µM) and an MIC [54] of over 8 µg/mL.
